Assay results collected from several papers.
Each line is one published result; the experiments were not run side by side. pIC50: −log10 of the molar value.
Observed: cell growth or viability

Compound	cell line	assay	setting	endpoint	result
C=C1C[C@@]23CC[C@H]4[C@@](C)(CCC[C@@]4(C)C(=O)O)[C@@H]2CC[C@@H]1C3	HuCC-A1	MTT	75 h	pIC50	3.97
Cc1n[nH]c2ccc3nc(-c4ccc(C(=O)NCCN(C)C)cc4F)c4c(c3c12)CCCC4	ML-2		72 h	GI50	0.095 µM
CCCCCCCCCCCCCCCCCCOc1ccc(CC(=O)OCC[N+](CC)(CC)CC)cc1	NCI-H226	SRB	10 µM	inhibition	16.1%
COc1ccc(Nc2ncnc3c2ncn3Cc2ccc(C(=O)Nc3ccccc3N)cc2)cc1	U-937	MTT	72 h	pIC50	4.64
CCc1nc(C(N)=O)c(Nc2ccc(N3CCC(N4CCN(C)CC4)CC3)c(OC)c2)nc1NC1CCOCC1	U-937		72 h	GI50	4.39 µM
COc1cccc2c1C(=O)c1c(O)c3c(c(O)c1C2=O)C[C@@](O)(C(=O)CO)C[C@@H]3O[C@H]1C[C@H](N)[C@H](O)[C@H](C)O1	HuCC-A1	MTT	48 h	pIC50	6.07
CC(C)(C)c1cnc(CSc2cnc(NC(=O)C3CCN(C(=O)CCCCCCCN4Cc5cc6c(cc5C4)C(=O)N(C4CCC(=O)NC4=O)C6=O)CC3)s2)o1 (stereo not shown)	NCI-H226	MTT		pIC50	7.24
COc1cccc2c1cc1c3c(cc4c(c32)OCO4)C(=O)N1C	HuCC-A1	MTT	75 h	pIC50	4.59
CC1=CC(=O)c2ccccc2C1=O	HuCC-A1	MTT		pIC50	4.64
Cc1nc(Nc2ncc(C(=O)Nc3c(C)cccc3Cl)s2)cc(N2CC[C@H](O)C2)n1	SU-DHL-8	ATP luminescence	10 µM, 72 h	inhibition	8%
CN(C)CCNC(=O)c1ccc(-c2nc3ccc4[nH]ncc4c3c3c2CCCC3)cc1	ML-2		72 h	GI50	0.152 µM
CCCCCCCCCCCCCCCCCCOc1cccc(CC(=O)OCC[N+]2(C)CCCC2)c1	NCI-H226	SRB	10 µM	inhibition	14.6%
CN(C)CCNC(=O)c1ccc(-c2nc3ccc4[nH]ncc4c3c3c2CCCCC3)cc1	ML-2		72 h	GI50	0.698 µM
COc1cccc2c1C(=O)c1c(O)c3c(c(O)c1C2=O)C[C@@](O)(C(=O)CO)C[C@@H]3O[C@H]1C[C@H](N)[C@H](O)[C@H](C)O1	U-937		96 h	pIC50	7.65
CCCCCCCCCCCCCCCCCCOc1ccc(CC(=O)OCC[N+]2(C)CCCC2)cc1	NCI-H226	SRB	10 µM	inhibition	7.36%
Nc1ccccc1NC(=O)c1ccc(Cn2cnc3c(Nc4ccc(Cl)cc4)ncnc32)cc1	U-937	MTT	72 h	pIC50	6.04
CCCCCCCCCCCCCCCCCCOCC(COP(=O)([O-])OCC[N+](C)(C)C)OC (stereo not shown)	NCI-H226	SRB	10 µM	inhibition	6.1%
Cc1n[nH]c2ccc3nc(-c4ccc(C(=O)NCCN(C)C)cc4)c4c(c3c12)CCCC4	ML-2		72 h	GI50	0.429 µM
CN1CCC(NC2CCc3[nH]c4c(C(N)=O)ccc(-c5ccccc5Cl)c4c3C2)CC1 (stereo not shown)	U-937		96 h	pIC50	8.12
CCCCCCCCCCCCCCCCCCOc1ccc(CC(=O)OCCC[N+](C)(C)C)cc1	NCI-H226	SRB	10 µM	inhibition	22.1%
CC(C)(C)c1cc(NC(=O)Nc2ccc(-c3cn4c(n3)sc3cc(OCCN5CCOCC5)ccc34)cc2)no1	ML-2		72 h	GI50	> 10 µM
CCCCCCCCCCCCCCCCCCOc1cccc(CC(=O)OCCC[N+](C)(C)C)c1	NCI-H226	SRB	10 µM	inhibition	15%
COc1ccc(Nc2ncnc3c2ncn3Cc2ccc(C(=O)NO)cc2)cc1	U-937	MTT	72 h	pIC50	5.91
Cc1n[nH]c2ccc3nc(-c4ccc(C(=O)NCCN(C)C)cc4)c4c(c3c12)CCCCC4	ML-2		72 h	GI50	1.07 µM
CCCCCCCCCCCCCCCCCCOc1ccccc1CC(=O)OCC[N+](C)(C)C	NCI-H226	SRB	10 µM	inhibition	71.3%
CN(C)CCNC(=O)c1ccc(-c2nc3ccc4[nH]ncc4c3c3c2CCCC3)c(F)c1	U-937		72 h	GI50	2.15 µM
CCCCCCCCCCCCCCCCCCOc1ccccc1CC(=O)OCC[N+]1(C)CCCCC1	NCI-H226	SRB	10 µM	inhibition	71.9%
O=C(NO)c1ccc(Cn2cnc3c(Nc4cccc([N+](=O)[O-])c4)ncnc32)cc1	U-937	MTT	72 h	pIC50	5.70
